Key:
Oryza sativa [1] = assay: Phytotoxicity against Oryza sativa (rice) assessed as growth inhibition at 37.5 g.a.i/ha pre-emergent application measured after 15 days by greenhouse crop selectivity assay; type: organism-based, L.; conditions: in vivo, other, 360 h
How it was run: (§1)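 Pre-emergence greenhouse crop selectivity test on pot-grown plants in clay soil (pH 6.5, 1.7% organic matter, 37.5% clay, CEC 12.9 cmol/kg). Stock solutions were diluted with water and applied at 300, 150, 75 or 37.5 g a.i./ha, in triplicate. After 15 days, phytotoxicity was scored visually against untreated controls as % crop growth inhibition, averaged over the triplicates.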

Triticum aestivum = assay: Phytotoxicity against Triticum aestivum (wheat) assessed as growth inhibition at 150 g.a.i/ha pre-emergent application measured after 15 days by greenhouse crop selectivity assay; type: organism-based; conditions: in vivo, other, 360 h; how it was run: as §1
Oryza sativa [2] = assay: Phytotoxicity against Oryza sativa (rice) assessed as growth inhibition at 75 g.a.i/ha pre-emergent application measured after 15 days by greenhouse crop selectivity assay; type: organism-based, L.; conditions: in vivo, other, 360 h; how it was run: as §1
[3] = Phytotoxicity against Glycine max (soybean) assessed as growth inhibition at 150 g.a.i/ha pre-emergent application measured after 15 days by greenhouse crop selectivity assay; type: organism-based; conditions: in vivo, 150 g.a.i/ha, read-out: GI; how it was run: as §1
[4] = Phytotoxicity against Triticum aestivum (wheat) assessed as growth inhibition at 37.5 g.a.i/ha pre-emergent application measured after 15 days by greenhouse crop selectivity assay; type: organism-based; conditions: in vivo, 37.5 g.a.i/ha, read-out: GI; how it was run: as §1
[5] = Phytotoxicity against Glycine max (soybean) assessed as growth inhibition at 300 g.a.i/ha pre-emergent application measured after 15 days by greenhouse crop selectivity assay; type: organism-based; conditions: in vivo, 300 g.a.i/ha, read-out: GI; how it was run: as §1
[6] = Phytotoxicity against Glycine max (soybean) assessed as growth inhibition at 75 g.a.i/ha pre-emergent application measured after 15 days by greenhouse crop selectivity assay; type: organism-based; conditions: in vivo, 75 g.a.i/ha, read-out: GI; how it was run: as §1

SMILES: CCOC(=O)C(CC)N1C(=O)C(C)Oc2cc(F)c(N3C(=O)C4=C(CCCC4)C3=O)cc21 (configuration not stated)
- growth inhibition (GI) (Oryza sativa [1]): Not Active
- growth inhibition (GI) (Triticum aestivum): Not Active
- growth inhibition (GI) (Oryza sativa [2]): Not Active

SMILES: C#CCN1C(=O)COc2cc(F)c(N3C(=O)C4=C(CCCC4)C3=O)cc21 [FLUMIOXAZIN]
- inhibition at 360 h [3]: > 10%
- inhibition at 360 h [4]: > 10%
- inhibition at 360 h [5]: > 10%
- inhibition at 360 h [6]: > 10%

Source: ChEMBL document CHEMBL3045743, “Synthesis and herbicidal activity of isoindoline-1,3-dione substituted benzoxazinone derivatives containing a carboxylic ester group” (J Agric Food Chem, 2009)
